The target of data set [1] is Interleukin-6 (Homo sapiens) (UniProt P05231). Briefly: Inhibition of IL-6 signaling pathway in human HepG2 cells transfected with p-STAT3-Luc assessed as reduction in IL-6 induced STAT3 phosphorylation at 20 ug/ml preincubated for 1 hr followed by IL-6 induction measured after 10 mins by immunoblot analysis. The format is cell-based. The method in brief: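 HepG2 cells were grown in MEM to 80% confluence and serum-starved for 6 h. They were treated with compound for 1 h, then with IL-6 (20 ng/ml) for 10 min. Lysates were run on SDS-PAGE and immunoblotted with anti-phospho-STAT3. Scanned band intensity was expressed relative to the IL-6-only band, set at 100%.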
For orientation: A western blot detects proteins with antibodies after separation by electrophoresis.

Data set [2] in a line: Cytotoxicity against human HepG2 cells assessed as cell viability at 10 ug/ml after 48 hrs by MTT assay. In kind it is cell-based. The note with it: read-out: Activity. The procedure, abridged: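 HepG2 cells in MEM with 10% FBS were exposed to compound at 1, 3, 10, 30 or 100 µg/ml for 48 h, then given MTT for 3 h. Formazan was dissolved in DMSO and OD read at 570 nm. Triplicates from three independent experiments, mean ± SE.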
In general terms: Tetrazolium assays rely on reduction of a dye to a coloured formazan, in cell work by metabolically active cells.

The test system of data set [3] is TH2 cell. Briefly: Antiinflammatory activity in C57BL6 mouse CD4-positive T-effector TH2 cells assessed as suppression of IL-5 levels at 10 uM preincubated for 3 to 4 days followed by anti-CD3 stimulation for 24 hrs by ELISA. The format is functional, cell-based. For orientation: ELISA stands for enzyme-linked immunosorbent assay.
Data set [4] deals with TH2 cell. Briefly: Antiinflammatory activity in C57BL6 mouse CD4-positive T-effector TH2 cells assessed as suppression of IL-4 levels at 10 uM preincubated for 3 to 4 days followed by anti-CD3 stimulation for 24 hrs by ELISA. The format is functional, cell-based. The method in brief:
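Mouse C57BL6 lymph node and spleen CD4+ T cells were primed for 24 h with anti-CD3 (2 µg/ml) and anti-CD28 (1 µg/ml). Th2 polarization used IL-4 (10 ng/ml) and anti-IFN-γ (1 µg/ml) with compound at 10 µM, refreshed every other day for 3-4 days. Cells were restimulated with anti-CD3 (1 µg/ml) for 24 h, and supernatant IL-4 was measured by biotin/streptavidin-peroxidase sandwich ELISA.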

A short description of data set [5]: Proinflammatory activity in C57BL6 mouse CD4-positive T-effector Th1 cells assessed as increase in anti-CD3/IL-12-induced IL-2 levels at 10 uM preincubated for 3 to 4 days followed by anti-CD3 stimulation for 24 hrs by ELISA. In kind it is ADME, cell-based. The note with it: th1, 24 h. The procedure, abridged: (§1)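 CD4+ T cells were isolated from C57BL6 mouse lymph node and spleen and primed with anti-CD3 (2 µg/ml) plus anti-CD28 (1 µg/ml) for 24 h. Compound (10 µM) was added with IL-12 (10 ng/ml) and anti-IL-4 (5 µg/ml), renewed every other day for 3-4 days, then cells were restimulated with anti-CD3 (1 µg/ml) for 24 h. Supernatant cytokine was measured by sandwich ELISA with peroxidase-streptavidin and OD read-out.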

The subject of data set [6] is TH2 cell. Briefly: Antiinflammatory activity in C57BL6 mouse CD4-positive T-effector TH2 cells assessed as suppression of IL-13 levels at 10 uM preincubated for 3 to 4 days followed by anti-CD3 stimulation for 24 hrs by ELISA. In kind it is functional, cell-based.
A further data set deals with Th17. Briefly: Antiinflammatory activity in C57BL6 mouse CD4-positive T-effector Th17 cells assessed as suppression of IL-17 levels at 10 uM preincubated for 3 to 4 days followed by anti-CD3 stimulation for 24 hrs by ELISA. The format is functional, cell-based.
Data set [7] in a line: Proinflammatory activity in C57BL6 mouse CD4-positive T-effector Th1 cells assessed as increase in anti-CD3/IL-12-induced IFNgamma levels at 10 uM preincubated for 3 to 4 days followed by anti-CD3 stimulation for 24 hrs by ELISA. In kind it is ADME, cell-based. Conditions: th1, 24 h. The procedure, abridged:
as §1

The test system of data set [8] is Th1. Briefly: Antiinflammatory activity in C57BL6 mouse CD4-positive T-effector Th1 cells assessed as suppression of anti-CD3/IL-12-induced IFNgamma levels at 10 uM preincubated for 3 to 4 days followed by anti-CD3 stimulation for 24 hrs by ELISA. In kind it is functional, cell-based. The procedure, abridged:
as §1

The subject of data set [9] is Th1. Briefly: Antiinflammatory activity in C57BL6 mouse CD4-positive T-effector Th1 cells assessed as suppression of anti-CD3/IL-12-induced IL-2 levels at 10 uM preincubated for 3 to 4 days followed by anti-CD3 stimulation for 24 hrs by ELISA. In kind it is functional, cell-based. The procedure, abridged:
as §1

Each structure is given as a SMILES string. Activity calls are given as the source filed them. No cut-off for these calls is given here.

A word on the inhibition: it is the percentage by which the read-out fell short of the control.

Sequence of Interleukin-6 (Homo sapiens) (P05231 whole entry): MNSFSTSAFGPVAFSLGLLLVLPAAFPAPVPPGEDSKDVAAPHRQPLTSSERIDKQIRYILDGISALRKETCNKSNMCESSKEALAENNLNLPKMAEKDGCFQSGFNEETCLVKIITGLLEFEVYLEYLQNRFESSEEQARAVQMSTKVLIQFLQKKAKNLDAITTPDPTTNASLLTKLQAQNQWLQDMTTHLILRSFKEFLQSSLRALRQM

As for `CCc1ccc(Nc2nc3cc(NC(=O)c4ccc([N+](=O)[O-])cc4Cl)ccc3o2)cc1`, the inhibition in data set [1] is 20%.

For `CCc1ccc(Nc2nc3cc(NC(=O)c4cc(F)cc(C(F)(F)F)c4)ccc3o2)cc1`, in [1], the inhibition amounted to 50.2%.

In the case of `CCc1ccc(Nc2nc3cc(NC(=O)c4ccc(Cl)c(Cl)c4)ccc3o2)cc1`, the inhibition in [1] was determined as 69.3%.

`CCc1ccc(Nc2nc3cc(NC(=O)c4ccccc4Nc4cccc(C(F)(F)F)c4)ccc3o2)cc1`: the inhibition in data set [1] stood at 84.6%. Also, the viability at 48 h, 10 ug/ml in data set [2] is 38.2%.

`CCc1ccc(Nc2nc3cc(NC(=O)c4ccc(C(C)(C)C)cc4)ccc3o2)cc1`: the inhibition in data set [1] turned out to be 86.5%. For the same compound, in data set [2], the viability at 48 h, 10 ug/ml turned out to be 59.8%.

For `CCc1ccc(Nc2nc3cc(NC(=O)c4ccc(Cl)cc4)ccc3o2)cc1`, the result in the data set with TH2 cell [3], in the data set on TH2 cell [4], in the data set on TH2 cell [6] and in the data set with Th17 was inactive. Also, the Activity entry in data set [5] and in data set [7] was “Toxic” throughout. Moreover, the inhibition in data set [1] stood at 12.1%.

In the case of `CCc1ccc(Nc2nc3cc(NC(=O)c4ccc(OC)c(OC)c4)ccc3o2)cc1`, the inhibition in [1] came to 26.2%.

As for `CCc1ccc(Nc2nc3cc(NC(=O)Cc4ccccc4)ccc3o2)cc1`, in data set [1], the inhibition was found to be 61.7%.

With `CCc1ccc(Nc2nc3cc(NC(=O)c4cccc(CCl)c4)ccc3o2)cc1`, the inhibition in data set [1] was determined as 91.7%. The viability at 48 h, 10 ug/ml in data set [2] came out at 41.1%.

With `CCc1ccc(Nc2nc3cc(NC(=O)c4ccc(CC)cc4)ccc3o2)cc1`, in data set [1], the inhibition was 63.3%.

Take `CCc1ccc(Nc2nc3cc(NC(=O)c4ccccc4)ccc3o2)cc1`: in data set [1], the inhibition was found to be 93.1%. In addition, the viability at 48 h, 10 ug/ml in data set [2] came to 65.6%.

Take `CCc1ccc(Nc2nc3cc(N)ccc3o2)cc1`: the result with TH2 cell [3], with TH2 cell [4], in the data set with TH2 cell [6], in the data set with Th1 [8], with Th17 and with Th1 [9] was Active. Besides, the inhibition in [1] came to 97.5%. The viability at 48 h, 10 ug/ml in [2] came to 70.8%.

Consider `CCc1ccc(Nc2nc3cc(NC(=O)c4cc(OC)c(OC)c(OC)c4)ccc3o2)cc1`, for which the inhibition in [1] amounted to 83.7%. For the same compound, the viability at 48 h, 10 ug/ml in data set [2] came to 16.4%.

As to `CCCCCCCc1ccc(C(=O)Nc2ccc3oc(Nc4ccc(CC)cc4)nc3c2)cc1`, the inhibition in data set [1] is 57.2%.

Consider `CCOc1ccccc1C(=O)Nc1ccc2oc(Nc3ccc(CC)cc3)nc2c1`, for which, in [1], the inhibition came out at 58%.

As to `CCc1ccc(Nc2nc3cc(NC(=O)c4cc([N+](=O)[O-])ccc4Cl)ccc3o2)cc1`, the inhibition in data set [1] stood at 65.6%.

The values are drawn from ChEMBL document CHEMBL4033664, “Synthesis of benzoxazole derivatives as interleukin-6 antagonists” (Bioorg Med Chem, 2017).
